Results as given in ChEMBL document CHEMBL4196061, “Novel topoisomerase I inhibitors. Syntheses and biological evaluation of phosphorus substituted quinoline derivates with antiproliferative activity” (Eur J Med Chem, 2018).

Legend:
SK-OV-3 = assay: Antiproliferative activity against human SKOV3 cells after 48 hrs by CCK-8 assay; type: functional, cell-based; conditions: SK-OV-3, 48 h
Procedure, shortened: (§1)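 Cells seeded at 2-4 x 10^3 per well and grown overnight in 0.1 mL medium with 10% FBS at 37 °C under 5% CO2. Drugs were added on day 2 and cells incubated 48 h. CCK-8 was then added for 2 h at 37 °C and absorbance read at 450 nm. IC50 values were reported.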

[1] = target: T1, DNA topoisomerase 1 (Homo sapiens) (UniProt P11387); assay: (§2) Inhibition of recombinant human topoisomerase 1-mediated DNA relaxation expressed in Saccharomyces cerevisiae TopI null strain RS190 at 80 uM using negatively supercoiled pUC18 as substrate pretreated with enzyme for 15 mins followed by substrate addition measured after 3 mins by agarose gel electrophoresis
T1 sequence (whole entry): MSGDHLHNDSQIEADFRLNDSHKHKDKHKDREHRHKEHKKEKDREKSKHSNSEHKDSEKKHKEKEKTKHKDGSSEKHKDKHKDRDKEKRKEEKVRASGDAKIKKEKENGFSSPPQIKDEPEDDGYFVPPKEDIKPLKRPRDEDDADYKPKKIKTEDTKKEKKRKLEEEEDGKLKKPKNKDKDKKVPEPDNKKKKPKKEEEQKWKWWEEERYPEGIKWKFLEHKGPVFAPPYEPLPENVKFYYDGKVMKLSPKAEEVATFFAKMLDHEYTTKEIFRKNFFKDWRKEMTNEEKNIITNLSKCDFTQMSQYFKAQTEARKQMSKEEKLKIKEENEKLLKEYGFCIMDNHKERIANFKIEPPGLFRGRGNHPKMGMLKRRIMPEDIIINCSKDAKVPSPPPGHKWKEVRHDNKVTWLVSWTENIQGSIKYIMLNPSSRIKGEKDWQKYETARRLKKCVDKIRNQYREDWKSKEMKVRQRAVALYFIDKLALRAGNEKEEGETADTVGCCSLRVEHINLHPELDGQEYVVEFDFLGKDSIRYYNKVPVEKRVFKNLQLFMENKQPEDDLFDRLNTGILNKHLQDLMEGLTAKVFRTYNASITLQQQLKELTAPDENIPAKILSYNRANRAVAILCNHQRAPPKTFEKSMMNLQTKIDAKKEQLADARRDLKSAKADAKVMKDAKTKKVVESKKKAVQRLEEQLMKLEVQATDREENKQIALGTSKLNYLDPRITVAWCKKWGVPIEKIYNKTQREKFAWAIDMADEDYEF
Procedure, shortened: (§3)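 Human TopI was expressed from pHT143 (GAL promoter) in yeast RS190 and affinity-purified. Reactions used 110 ng/µL TopI and 0.5 µg supercoiled pUC18 in 20 µl buffer (20 mM Tris–HCl, 0.1 mM Na2EDTA, 10 mM MgCl2, 50 µg/mL acetylated BSA, 150 mM KCl, pH 7.5). Drug was mixed with enzyme before DNA was added, and reactions were stopped with SDS. Products were resolved on 1% agarose in TBE and stained with gel red.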

A549 = assay: Antiproliferative activity against human A549 cells after 48 hrs by CCK-8 assay; type: functional, cell-based; conditions: A549, 48 h; procedure, shortened: as §1
[2] = target: T1, DNA topoisomerase 1 (Homo sapiens); assay: as §2, with “15 secs” for “3 mins”; procedure, shortened: as §3
MRC5 = assay: Antiproliferative activity against human MRC5 cells after 48 hrs by CCK-8 assay; type: cell-based; conditions: MRC5, 48 h; procedure, shortened: as §1
[3] = target: T1, DNA topoisomerase 1 (Homo sapiens); assay: as §2, with “1 min” for “3 mins”; procedure, shortened: as §3
HEK293 = assay: Antiproliferative activity against human HEK293 cells after 48 hrs by CCK-8 assay; conditions: HEK293, 48 h
[4] = target: T1, DNA topoisomerase 1 (Homo sapiens); assay: as §2, with “10” for “80”; procedure, shortened: as §3
[5] = target: T1, DNA topoisomerase 1 (Homo sapiens); assay: as §2, with “20” for “80”; procedure, shortened: as §3
[6] = target: T1, DNA topoisomerase 1 (Homo sapiens); assay: as §2, with “60” for “80”; procedure, shortened: as §3
[7] = target: T1, DNA topoisomerase 1 (Homo sapiens); assay: as §2, with “40” for “80”; procedure, shortened: as §3

Row | Compound | IC50 (SK-OV-3) | inhibition [1] | IC50 (A549) | inhibition [2] | inhibition [3] | inhibition [4] | inhibition [5] | inhibition [6] | inhibition [7] | IC50 (MRC5) | IC50 (HEK293)
1 | S=P(c1ccccc1)(c1ccccc1)c1cccc2c(-c3ccccc3)cc(-c3ccccc3)nc12 | > 50 µM | 24% | > 50000 nM | 75% | 60% | – | – | – | – | > 50 µM | > 50 µM
2 | O=P(c1ccccc1)(c1ccccc1)c1cccc2c(-c3ccccc3)cc(-c3ccc(F)cc3)nc12 | 8.16 µM | 25% | 2260 nM | 28% | 28% | – | – | – | – | > 50 µM | 17.2 µM
3 | Cc1ccc(-c2cc(-c3ccccc3)nc3c(P(=O)(c4ccccc4)c4ccccc4)cccc23)cc1 | 17.4 µM | 5% | 7650 nM | 7% | 7% | – | – | – | – | > 50 µM | 8.97 µM
4 | c1ccc([C@H]2C[C@@H](c3ccccc3)Nc3c2cccc3P(c2ccccc2)c2ccccc2)cc1 | > 50 µM | 85% | 600 nM | 85% | 85% | 0% | 0% | 0% | 0% | > 50 µM | > 50 µM
5 | Fc1ccc(-c2cc(-c3ccc(F)cc3)c3cccc(P(=S)(c4ccccc4)c4ccccc4)c3n2)cc1 | > 50 µM | – | > 50000 nM | – | – | – | – | – | – | > 50 µM | > 50 µM
6 | FC(F)(F)c1ccc(-c2cc(-c3ccccc3)c3cccc(P(=S)(c4ccccc4)c4ccccc4)c3n2)cc1 | > 50 µM | 81% | > 50000 nM | 81% | 81% | 8% | 10% | 24% | 18% | > 50 µM | > 50 µM
7 | COc1ccc([C@@H]2C[C@H](c3ccc(C)cc3)c3cccc(P(c4ccccc4)c4ccccc4)c3N2)cc1 | > 50 µM | 52% | 2480 nM | 52% | 52% | – | – | – | – | > 50 µM | > 50 µM
8 | O=P(c1ccccc1)(c1ccccc1)c1cccc2c(-c3ccccc3)cc(-c3ccccc3)nc12 | 14.5 µM | 8% | 1210 nM | 57% | 57% | – | – | – | – | > 50 µM | 13.8 µM
9 | O=P(c1ccccc1)(c1ccccc1)c1cccc2c(-c3ccccc3)cc(-c3ccc(C(F)(F)F)cc3)nc12 | 15.2 µM | 28% | 1030 nM | 31% | 28% | – | – | – | – | > 50 µM | 19.4 µM
10 | COc1ccccc1-c1cc(-c2ccccc2)c2cccc(P(=O)(c3ccccc3)c3ccccc3)c2n1 | 13.1 µM | 63% | 3110 nM | 90% | 83% | – | – | – | – | > 50 µM | 24.1 µM
11 | FC(F)(F)c1ccc([C@@H]2C[C@H](c3ccccc3)c3cccc(P(=S)(c4ccccc4)c4ccccc4)c3N2)cc1 | > 50 µM | 17% | 220 nM | 20% | 17% | – | – | – | – | > 50 µM | > 50 µM
12 | O=P(c1ccccc1)(c1ccccc1)c1cccc2c(-c3ccccc3)cc(-c3ccccn3)nc12 | 17.3 µM | 11% | 2930 nM | 58% | 52% | – | – | – | – | > 50 µM | 12 µM
13 | FC(F)(F)c1ccc([C@@H]2C[C@H](c3ccccc3)c3cccc(P(c4ccccc4)c4ccccc4)c3N2)cc1 | > 50 µM | 59% | 16200 nM | 61% | 61% | – | – | – | – | > 50 µM | > 50 µM
14 | O=P(c1ccccc1)(c1ccccc1)c1cccc2c(-c3ccccc3)cc(-c3cccc4ccccc34)nc12 | > 50 µM | 65% | 6320 nM | 89% | 87% | – | – | – | – | > 50 µM | 54.4 µM

Continued, in another order:

Row | IC50 (SK-OV-3) | inhibition [1] | IC50 (A549) | inhibition [2] | inhibition [3] | inhibition [4] | inhibition [5] | inhibition [6] | inhibition [7] | Compound | IC50 (MRC5) | IC50 (HEK293)
15 | > 50 µM | 21% | 1720 nM | 52% | 50% | – | – | – | – | O=P(c1ccccc1)(c1ccccc1)c1cccc2c1N[C@H](c1ccccc1)C[C@@H]2c1ccccc1 | > 50 µM | > 50 µM
16 | > 50 µM | 76% | 270 nM | 76% | 76% | 15% | 16% | 28% | 19% | S=P(c1ccccc1)(c1ccccc1)c1cccc2c1N[C@H](c1ccc3ccccc3c1)C[C@@H]2c1ccccc1 | > 50 µM | > 50 µM
17 | > 50 µM | 37% | 270 nM | 41% | 39% | – | – | – | – | Fc1ccc([C@@H]2C[C@H](c3ccccc3)c3cccc(P(=S)(c4ccccc4)c4ccccc4)c3N2)cc1 | > 50 µM | > 50 µM
18 | > 50 µM | 12% | 1200 nM | 28% | 25% | – | – | – | – | Cc1ccc([C@H]2C[C@@H](c3ccccc3)Nc3c2cccc3P(=O)(c2ccccc2)c2ccccc2)cc1 | > 50 µM | 28 µM
19 | > 50 µM | 75% | 30 nM | 85% | 84% | 17% | 17% | 19% | 17% | Fc1ccc([C@H]2C[C@@H](c3ccc(F)cc3)Nc3c2cccc3P(=S)(c2ccccc2)c2ccccc2)cc1 | > 50 µM | > 50 µM
20 | > 50 µM | 49% | 80 nM | 57% | 50% | – | – | – | – | Fc1ccc([C@@H]2C[C@H](c3ccccc3)c3cccc(P(=S)(c4ccccc4)c4ccccc4)c3N2)cc1F | > 50 µM | > 50 µM
21 | > 50 µM | – | 210 nM | – | – | – | – | – | – | COc1ccccc1[C@@H]1C[C@H](c2ccccc2)c2cccc(P(=O)(c3ccccc3)c3ccccc3)c2N1 | > 50 µM | 16.3 µM
22 | > 50 µM | 16% | 500 nM | 61% | 56% | – | – | – | – | O=P(c1ccccc1)(c1ccccc1)c1cccc2c1N[C@H](c1ccc(C(F)(F)F)cc1)C[C@@H]2c1ccccc1 | > 50 µM | 28 µM
23 | > 50 µM | 45% | 3570 nM | 63% | 63% | – | – | – | – | O=P(c1ccccc1)(c1ccccc1)c1cccc2c1N[C@H](c1cccc3ccccc13)C[C@@H]2c1ccccc1 | > 50 µM | > 50 µM
24 | 17.8 µM | 45% | 250 nM | 54% | 50% | – | – | – | – | O=P(c1ccccc1)(c1ccccc1)c1cccc2c1N[C@H](c1ccc(F)cc1)C[C@@H]2c1ccc(F)cc1 | > 50 µM | 23.9 µM
25 | 24.1 µM | 16% | 2690 nM | 55% | 50% | – | – | – | – | O=P(c1ccccc1)(c1ccccc1)c1cccc2c1N[C@H](c1ccc(F)cc1)C[C@@H]2c1ccccc1 | > 50 µM | 26.5 µM
26 | 6.77 µM | 13% | 3820 nM | 50% | 50% | – | – | – | – | O=P(c1ccccc1)(c1ccccc1)c1cccc2c(-c3ccc(F)cc3)cc(-c3ccc(F)cc3)nc12 | > 50 µM | 12.5 µM
